Shown are actives, neighbours in structure and some others; about 2% of the full set was active somewhere.
Hep lipid drop: hepatic lipid droplet formation modulation | inhibition, % at 6.5 µM | actives 0.4% (n = 240,000) | AML12 mouse hepatocytes, oleate lipid droplets, BODIPY imaging;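 active means lipid droplet intensity inhibited by at least 50%, with more than 500 cells counted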
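Assay system: AML12 mouse liver cells | Compound dosing: One dose, 6.5 µM compound | Read-out basis: Droplet intensity reduction, % inhibition | Measured by: Fluorescence imaging, 20x objective, two fields per well | Schedule: Overnight treatment with compound plus oleate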
Arr AP2 block: blocks beta-arrestin peptide binding to AP2 adaptin | FITC-arrestin peptide / GST-AP2 beads, flow cytometry; AP2 beta2 appendage carries R879A mutation | inhibition, % at 10 µM | actives 0.31% (n = 340,000) | AID 504490;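 active means inhibition above a set limit, near 3 SD of compounds lacking own fluorescence, cut at about 54% in these data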;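 further: plate controls were DMSO wells for no effect and 5 µM unlabelled arrestin peptide for full effect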
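System: GST-AP2 R879A glutathione beads | Also added: FITC-arrestin peptide, 50 nM | Times: 12 min plus 1 h, RT | Signal: Bead flow cytometry, FITC channel | Buffer or medium: PBS with 0.05% Tween 20 and 0.1% BSA | Read-out basis: Percent drop in bead-associated FITC signal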
GRK2 aptamer HTS: blocks RNA aptamer binding to human GRK2; inhibition of aptamer binding, % at 10 µM; bead flow cytometry, FAM-aptamer displacement from GRK2; P25098; AID 488847; actives 0.59% (n = 330,000);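 active means inhibition of aptamer binding above 40%, roughly 3 SD of noise, on plates passing a quality check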;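 further: median bead fluorescence of bound FAM aptamer so fluorescent compounds give negative values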
TAG inh: inhibitors of triacylglycerol accumulation; actives 0.66% (n = 230,000); H9c2 cells, Nile Red lipid (TAG) fluorescence; cells loaded with 200 µM oleic acid; inhibition, % at 12.5 µM;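 active means pattern-corrected inhibition of lipid staining of at least 50% with the nuclear-stain viability signal not falling by more than 50%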;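 further: 0% = DMSO wells and 100% = triacsin C control wells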
NTR1 agonist: activates human neurotensin receptor 1; P30989; NTR1-U2OS beta-arrestin-GFP spot imaging, agonist mode; activation, % at 20 µM; actives 0.17% (n = 330,000); AID 493036;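 active means activation at or above 40% of the spot to cytoplasm intensity ratio, with at least 20 cells analyzed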;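 further: 0% = DMSO without peptide and 100% = 100 nM NTR1 peptide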
Beta2AR agonist: human beta-2 adrenergic receptor agonism by FAP. response, % (concentration not given with the values). Am2.2-beta2AR cells, FAP receptor internalization, flow cytometry. AID 504454. actives 0.43% (n = 340,000). P07550;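 active means response above a set limit, near 3 SD of response in nonfluorescent compounds, cut at about 42% in these data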
Target sequence (P07550 whole entry, looked up): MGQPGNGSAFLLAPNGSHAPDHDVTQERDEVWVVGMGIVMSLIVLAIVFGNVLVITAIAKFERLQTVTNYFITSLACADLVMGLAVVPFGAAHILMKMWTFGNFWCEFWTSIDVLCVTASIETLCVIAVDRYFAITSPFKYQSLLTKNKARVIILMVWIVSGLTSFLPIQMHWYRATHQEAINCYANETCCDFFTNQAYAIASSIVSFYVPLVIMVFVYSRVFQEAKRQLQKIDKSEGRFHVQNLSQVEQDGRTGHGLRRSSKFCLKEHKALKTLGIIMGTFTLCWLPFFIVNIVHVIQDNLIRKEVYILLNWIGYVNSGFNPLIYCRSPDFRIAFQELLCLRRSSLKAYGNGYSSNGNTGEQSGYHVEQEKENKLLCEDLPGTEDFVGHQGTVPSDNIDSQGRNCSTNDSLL
GRK2 CP1: human GRK2 inhibition confirmation, cherry pick 1; actives 4% (n = 2,000); aptamer displacement, % at 10 µM; bead-bound GRK2, FAM-aptamer displacement, flow cytometry; shares compounds with GRK2 aptamer HTS;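 active means aptamer displacement above 40%, near three times the noise of non-fluorescent compounds, on plates passing quality checks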;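 further: negative values mostly reflect intrinsic compound fluorescence rather than true enhancement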
Aptamer quench: fluorescent aptamer quenching in GRK2 counter-screen dose response; shares compounds with GRK2 aptamer HTS; Fluorescent RNA aptamer beads, flow cytometry; hits give high values; fluorescence change (kMESF span), kMESF (concentration not given with the values); 110 tested, under 10 active;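 active means compounds whose bead fluorescence drops by more than 37 kMESF across the dose range, marking them as dye quenchers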
Aptamer quench SP: aptamer fluorescence quenching in GRK2 counter-screen; Carboxyfluorescein RNA aptamer on beads, flow cytometry quenching; hits give low values; 2,000 tested, under 10 active; fluorescence response (% of DMSO), % at 10 µM; AID 504580; shares compounds with GRK2 aptamer HTS;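 active means compounds that quench the bead-bound fluorescent RNA probe, cutting fluorescence to under half of the solvent control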;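 further: counterscreen run without GRK2 so only probe quenching by compound is measured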
GRK2 confirm 2: human GRK2 inhibition confirmation, cherry pick 2; shares compounds with GRK2 aptamer HTS; bead-bound GRK2, FAM-aptamer displacement, flow cytometry; inhibition of aptamer binding, % at 10 µM; 360 tested, under 10 active;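 active means inhibition of aptamer binding above 40%, about triple the noise seen with nonglowing compounds, on plates passing quality control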;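 further: negative values mostly come from compounds that fluoresce themselves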
FAM quench CP2: quenches fluorescent RNA aptamer, GRK2 hit artifact; shares compounds with GRK2 aptamer HTS; carboxyfluorescein RNA aptamer beads, flow cytometry quenching; hits give low values; fluorescence response vs DMSO, % at 10 µM; 360 tested, under 10 active; AID 588494;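 active means response vs DMSO under 50%, meaning signal dropped by over half, treated as fluorescence quencher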;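 further: labelled aptamer on streptavidin beads without GRK2 as a quench counter-screen; 100% = bead fluorescence of DMSO wells and lower means quenching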
FAM quench DR: counter-screen for GRK2 aptamer binding inhibitors: aptamer fluorescence quenching | shares compounds with GRK2 aptamer HTS | Bead-bound FAM RNA aptamer fluorescence quenching, flow cytometry; hits give low values | AID 588496 | 35 tested, under 10 active | fluorescence ratio to DMSO, % at 11.1 µM;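 active means compounds that dim the fluorescent label, raw bead signal shifting by over 33 units between lowest and highest dose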
Active calls of the source: *; x = no result shown.

SMILES	Hep lipid drop	Arr AP2 block	GRK2 aptamer HTS	TAG inh	NTR1 agonist	Beta2AR agonist	GRK2 CP1	Aptamer quench SP	others
CCCN(CC(=O)Nc1ccccc1C)C(=O)c1ccc(N2CCCCC2)c([N+](=O)[O-])c1	x	-9	2	36	0	1	x	x
CC(C)C(C(=O)Nc1ccc2c(c1)OCO2)N1C(=O)c2ccccc2C1=O (configuration not stated)	1	7	0	7	-2	0	x	x
N#CC(c1ccccc1O)N1N=C(c2ccccc2)CC1c1ccccc1 (configuration not stated)	-7	42	46*	11	18	11	1	39*
Cc1cc(OCC(=O)N(Cc2ccco2)c2c(N)n(Cc3ccccc3)c(=O)[nH]c2=O)ccc1Cl	x	-7	0	-1	2	10	2	106
CNc1ccccc1C(=O)OCC(=O)N(CCOC)c1c(N)n(CC(C)C)c(=O)[nH]c1=O	x	-9	6	-2	1	-7	x	x
Nc1nc(NCCO)nc(NCc2ccccc2)c1[N+](=O)[O-]	4	-4	97*	x	-1	-2	4	96
O=C(Cc1ccc(-n2cccc2)cc1)NC1CCCCC1	x	33	45*	-4	-1	17	-2	95
Cc1ccc(S(=O)(=O)N2CCOCC2)cc1NC(=O)COC(=O)/C=C/c1ccco1	x	26	63*	20	-1	-1	9	91
NS(=O)(=O)c1cc(C(=O)NCC2CCCCC2)ccc1Cl	21	-2	1	x	0	-11	x	x
COc1ccc(S(=O)(=O)N2CCCCCC2)cc1NC(=O)CN(C)Cc1ccc2c(c1)OCO2	x	0	0	5	1	4	x	x
CC(C)OC(=O)c1c(NC(=O)C2CC=CCC2C(=O)O)sc2c1CCCCC2 (configuration not stated)	11	-5	12	8	2	-1	x	x
O=C1CCCC/C1=N\Nc1ccc(C2CCCCC2)cc1	-5	x	1	x	1	x	x	x
Cc1ccc(CSc2nnc(-c3ccc(S(=O)(=O)N4CCCC4)cc3)o2)cc1	x	5	59*	x	1	-2	-2	95
Cc1c(C)c2ccc(OC(C)C(=O)NC3CCN(Cc4ccccc4)CC3)cc2oc1=O (configuration not stated)	-20	-53	0	x	1	-9	x	x
CC1CN(C(=O)c2ccccc2OCc2ccc(Cl)cc2Cl)CC(C)O1 (configuration not stated)	x	-6	5	-15	-1	-3	x	x
Cc1sc2c(c1C)C(=O)/C(=C\Nc1ccccn1)S(=O)(=O)N2C	8	24	57*	-5	1	-17	-3	94
COCCCNCCOCCOc1ccc(C)cc1Br	-20	6	100*	x	-2	3	x	x	GRK2 confirm 2=-10;FAM quench CP2=101
CCC(C)(C)NC(=O)C(c1cccn1C)N(Cc1ccccc1)C(=O)Cn1nnc2ccccc21 (configuration not stated)	x	-15	x	7	x	3	x	x
COc1ccc(/C=C/C(=O)OCC(=O)NC(C)CCc2ccccc2)cc1OC (configuration not stated)	x	-12	0	-16	0	4	x	x
CCN(C[C@H]1N[C@@](Cc2ccccc2)(C(=O)OC)[C@H]2C(=O)N(Cc3ccccc3)C(=O)[C@@H]12)S(=O)(=O)c1ccc(C(C)(C)C)cc1	x	2	2	43	-1	2	x	x
CCOc1cc(/C=C2\CN(CC)C/C(=C\c3ccc(O)c(OCC)c3)C2=O)ccc1O	-16	38	1	x	23	29	x	x
CN1CCN(c2ccc(CNC(=O)C3(C)Cc4c(-c5ccc(C(N)=O)cc5)ccnc4O3)cc2)CC1 (configuration not stated)	x	x	x	3	x	x	x	x
O=C(CSc1nc2ccccc2c(=O)n1-c1ccccc1)NC(=O)CN1CCCC1=O	11	-50	70*	6	2	0	50*	103	Aptamer quench=12;GRK2 confirm 2=28;FAM quench CP2=100;FAM quench DR=96
O=C(COc1ccccc1N1C(=O)c2ccccc2C1=O)c1ccc(Cl)cc1	0	1	73*	-4	-2	-53	-8	98
CCN1CCN(C(=O)NC2CCCCC2)CC1	9	26	0	2	1	4	x	x
SMILES	Hep lipid drop	Arr AP2 block	GRK2 aptamer HTS	TAG inh	NTR1 agonist	Beta2AR agonist	GRK2 CP1	Aptamer quench SP	others
Cc1ccc(CN2CCC(n3nccc3NC(=O)c3ccccc3C)CC2)o1	-7	-5	0	4	0	-7	x	x
O=Cc1ccc(Oc2nc(Cl)ncc2F)cc1	2	-6	39	x	2	0	12	91
Cc1noc(C)c1COc1cccc(C(=O)NCc2cccc(Cl)c2)c1	x	7	5	12	0	-6	-3	100
COc1ccc(N2CCN(C(=O)NC(=O)c3ccccc3)CC2)cc1	-5	-1	57*	7	1	-1	x	x	GRK2 confirm 2=5;FAM quench CP2=96
CN(C)c1cccc(C(=O)OCc2cc(=O)oc3cc(O)ccc23)c1	-19	40	54*	18	1	-1	55*	101	Aptamer quench=4
Cc1ccc(S(=O)(=O)c2nc(S(=O)(=O)c3ccc(C)cc3)c(N3CCN(CCO)CC3)s2)cc1	-9	11	0	x	1	0	-3	97
CN1CC(=O)Nc2ccc(F)cc2C1=O	34	2	1	7	0	8	x	x
Cn1c(SCc2ccccc2Cl)nc2c1c(=O)[nH]c(=O)n2C	-2	42	71*	x	0	0	-2	95
O=C(O)CCn1c(-c2ccccn2)nc2ccccc21	4	5	27	-3	2	4	4	95
O=C(CCCn1c(=S)[nH]c2ccccc2c1=O)N1CCN(c2cccc(Cl)c2)CC1	x	3	0	25	14	1	-3	93
Cn1c(CC(=O)NNC(=O)c2ccc(F)cc2Cl)nc2ccccc21	x	23	0	2	-1	-3	x	x
